Measurements as given in ChEMBL document CHEMBL3526060, “Impact of hydrolysis-mediated clearance on the pharmacokinetics of novel anaplastic lymphoma kinase inhibitors” (Drug Metab Dispos, 2013).

Experiments:
[1] = Plasma clearance in CD-1 mouse at 2 mg/kg, iv administered as single bolus dose by LC-MS/MS analysis; format: ADME, organism-based; set-up: dose 2 mg/kg, route intravenous
Outline: (§1)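 Single 2 mg/kg IV bolus via lateral tail vein to male CD-1 mice. Mice euthanized at 0.083–24 h, 3 per time point (27 animals); cardiac-puncture blood into heparin on ice, plasma spun at 4 °C and immediately extracted with acetonitrile/0.1% formic acid plus IS, LC-MS/MS. Noncompartmental CL = Dose/AUC0–inf, t1/2 = 0.693/k, Vss from AUMC/AUC, MRT = Vss/CL.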

[2] = Fraction unbound in CD-1 mouse plasma after 7 hrs by equilibrium dialysis method; format: ADME, cell-free
Outline: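 Mouse plasma pre-treated 20 min with 100 µM DFP to block hydrolysis, spiked at 0.1, 0.5 or 2 µM, equilibrium dialysis against PBS for 7 h at 37 °C, 5% CO2, triplicate; matrix-matched samples extracted with acetonitrile/IS, LC-MS/MS; fu = buffer/plasma concentration.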

[3] = Volume of distribution at steady state in CD-1 mouse at 2 mg/kg, iv administered as single bolus dose by LC-MS/MS analysis; format: ADME, organism-based; set-up: dose 2 mg/kg, route intravenous; conditions: in vivo, read-out: Vdss; outline: as §1
[4] = Drug metabolism in CD-1 mouse NADPH-fortified liver microsomes assessed as hydrolysis metabolite formation rate by LC-MS/MS analysis; format: ADME; conditions: for Km: read-out: Km(app)
Outline: (§2)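 Mouse liver microsomes 0.25 mg/mL in 0.1 M phosphate pH 7.4, with or without 1 mM NADPH, substrate 0.0023–5 µM; sampling to 40 min into acetonitrile/IS, LC-MS/MS depletion. Hydrolysis Vmax/Km solved from no-NADPH incubations, then NADPH-dependent constants; metabolite formation rate simulated from fitted constants; duplicates.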

[5] = Drug metabolism in CD-1 mouse liver microsomes assessed as hydrolysis metabolite formation rate by LC-MS/MS analysis; format: ADME; conditions: for Km: read-out: Km(app); outline: as §2
[6] = Mean residence time in CD-1 mouse at 2 mg/kg, iv administered as single bolus dose by LC-MS/MS analysis; format: ADME, organism-based; set-up: dose 2 mg/kg, route intravenous; conditions: in vivo; outline: as §1
Plasma [7] = assay: Drug metabolism in CD-1 mouse plasma assessed as maximum intrinsic clearance for hydrolysis metabolite formation by LC-MS/MS analysis; format: ADME, cell-free
Outline: (§3)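 Mouse plasma depletion kinetics at 37 °C, substrate range 0.0023–5 µM, up to 3 h; samples quenched into acetonitrile/tolbutamide, LC-MS/MS. CLint per concentration from t1/2; apparent Vmax and Km fitted by nonlinear regression to Michaelis-Menten, formation rate simulated from fit; mean of two replicates.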

[8] = In vitro half life in CD-1 mouse plasma at 0.83 uM by LC-MS/MS analysis; format: ADME, cell-free
Outline: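 Screening stability: compound at 0.83 µM in mouse plasma at 37 °C, up to 3 h; timed aliquots quenched into acetonitrile with tolbutamide IS, centrifuged, LC-MS/MS; half-life from depletion, CLint = (0.693/t1/2)/plasma concentration.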

Plasma [9] = assay: Drug metabolism in CD-1 mouse plasma assessed as hydrolysis metabolite formation rate by LC-MS/MS analysis; format: ADME, cell-free; conditions: for Km: read-out: Km(app); outline: as §3
[10] = Half life in CD-1 mouse at 2 mg/kg, iv administered as single bolus dose by LC-MS/MS analysis; format: ADME, organism-based; set-up: dose 2 mg/kg, route intravenous; conditions: in vivo; outline: as §1
[11] = AUC (0 to infinity) in CD-1 mouse at 2 mg/kg, iv administered as single bolus dose by LC-MS/MS analysis; format: ADME, organism-based; set-up: time infinity, dose 2 mg/kg, route intravenous; conditions: plasma; outline: as §1
[12] = Ratio of drug level in blood to plasma in CD-1 mouse at 1 uM treated 20 mins after amide hydrolysis inhibitor DFP challenge measured after 1 hr by LC-MS/MS analysis; format: ADME; conditions: whole blood
Outline: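 Fresh whole blood pre-incubated 20 min with 100 µM DFP, warmed to 37 °C, spiked to 1 µM, incubated 1 h, then plasma separated; reference plasma spiked at 1 µM. Extracted with 6 volumes acetonitrile/IS, LC-MS/MS; ratio = reference plasma peak area / treated plasma peak area.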

[13] = Fraction unbound in CD-1 mouse liver microsomes after 7 hrs by equilibrium dialysis method; format: ADME
Outline: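 Equilibrium dialysis of 0.25 mg/mL mouse liver microsomes in phosphate buffer against PBS, 7 h at 37 °C, 5% CO2, test compound 0.1, 0.5 or 2 µM, triplicate; LC-MS/MS; fraction unbound = buffer/microsome concentration.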

| Structure (SMILES) | clearance [1] [mL/min/kg] | fraction unbound at 7 h [2] | Vd [3] [L/kg] | Vmax(app) [4] [pmol/min/mg] | Km [4] [µM] | Vmax(app) [5] [pmol/min/mg] | Km [5] [µM] | MRT [6] [h] | CL (Plasma [7]) [uL/min.ml] | half-life at 0.83 µM [8] [h] | Vmax(app) (Plasma [9]) [pmol/min/mL] | Km (Plasma [9]) [µM] | half-life [10] [h] | AUC(0-inf) [11] [µM·h] | blood plasma ratio at 1 h, 1 µM [12] | fraction unbound at 7 h [13] |
| --- | --- | --- | --- | --- | --- | --- | --- | --- | --- | --- | --- | --- | --- | --- | --- | --- |
| CC(C)NC(=O)[C@H]1CC[C@@H](n2/c(=N/C(=O)c3cccc(C(F)(F)F)c3)[nH]c3ccc(CN4CCC(C(C)(C)O)CC4)cc32)CC1 | 44.3 | 0.012 | 7.78 | 194 | 1.95 | 5.38 | 0.261 | 2.92 | 1.68 | 8.5 | 1.14 | 0.68 | 2.2 | 1.2 | 0.9 | 0.22 |
| CC(C)NC(=O)[C@H]1CC[C@@H](n2/c(=N/C(=O)c3cc(F)cc(Cl)c3)[nH]c3ccc(CN4CCC(C(C)(C)O)CC4)cc32)CC1 | 35.7 | 0.011 | 5.47 | 279 | 1.9 | 2.49 | 0.053 | 2.56 | 2.09 | 8.2 | 0.305 | 0.146 | 2.08 | 1.53 | 0.9 | 0.22 |
